Hits are enriched below; roughly 1.3% of the tested compounds scored in any of these assays.
TAG inh: inhibitors of triacylglycerol accumulation; H9c2 cells, Nile Red lipid (TAG) fluorescence; cells loaded with 200 µM oleic acid; inhibition, % at 12.5 µM; 230,000 compounds, 0.66% hits; AID 651582;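 active = pattern-corrected inhibition of lipid staining of at least 50% with the nuclear-stain viability signal not falling by more than 50%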;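 note: 0% = DMSO wells and 100% = triacsin C control wells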
Lipid droplet: hepatic lipid droplet formation modulation; 240,000 compounds, 0.4% hits; AID 1656; inhibition, % at 6.5 µM; AML12 mouse hepatocytes, oleate lipid droplets, BODIPY imaging;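 active = lipid droplet intensity inhibited by at least 50%, with more than 500 cells counted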
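System: AML12 hepatocytes (mouse). Probe or stimulus: oleic acid at 100 µM to induce lipid droplet formation. Times: overnight treatment with compound plus oleate. Detection: Image-based BODIPY and DAPI two-channel analysis. Evaluation: percent inhibition of filter-corrected integrated lipid droplet intensity per well.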
LANA-H2A inh: blocks KSHV LANA binding to histone H2A/H2B; 320,000 compounds, 0.6% hits; Q9QR71; inhibition, % (no concentration beside the values); AID 2629; cell-free LANA-H2A/H2B peptide, fluorescence polarization; in the data active = inhibition mostly above about 10%, no sharp cut-off; inactive = mostly below about 6.7%
GSK3A inh: blocks human GSK-3 alpha kinase; ADP-Glo luminescence, 60 min; 320,000 compounds, 0.1% hits; AID 2650; inhibition, % at 10 µM;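 active = more than half of replicates show inhibition above 20%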;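 note: GST-tagged GSK-3 alpha with peptide substrate and 25 µM ATP; 0% = DMSO neutral wells and 100% = GW8510 positive control wells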
STK33 inh: blocks human STK33 kinase activity; purified STK33, MBP phosphorylation, ADP-Glo luminescence; inhibition, % at 10 µM; 320,000 compounds, 0.073% hits; AID 2661;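 active = inhibition at or above 25%, using the most active replicate where run in duplicate; inactive = inhibition below 25%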
Target sequence (Q9BYT3 whole entry, looked up): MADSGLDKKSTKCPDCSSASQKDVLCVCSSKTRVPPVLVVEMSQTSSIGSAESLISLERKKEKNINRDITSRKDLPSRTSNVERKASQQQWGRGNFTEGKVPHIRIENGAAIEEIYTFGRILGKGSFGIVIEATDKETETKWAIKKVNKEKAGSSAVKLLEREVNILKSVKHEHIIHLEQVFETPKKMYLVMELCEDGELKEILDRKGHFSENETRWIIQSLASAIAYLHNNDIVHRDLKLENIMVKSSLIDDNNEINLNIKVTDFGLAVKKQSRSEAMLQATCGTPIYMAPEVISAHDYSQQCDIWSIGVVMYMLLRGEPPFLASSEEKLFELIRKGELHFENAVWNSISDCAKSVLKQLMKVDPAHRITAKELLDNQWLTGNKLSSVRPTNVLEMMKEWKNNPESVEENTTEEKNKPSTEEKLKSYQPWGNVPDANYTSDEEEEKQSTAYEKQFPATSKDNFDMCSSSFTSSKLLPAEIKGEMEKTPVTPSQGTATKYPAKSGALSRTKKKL
GSK3B inh: blocks human GSK3beta kinase activity; P49841; GST-GSK3beta kinase, ADP-Glo luminescence, 60 min; stronger effect = lower value; activity score (negative = inhibition), % at 10 µM; 300,000 compounds, 0.038% hits; AID 2097;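 active = more than half of replicate wells score below -50%, meaning over 50% inhibition versus plate controls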;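 note: 0% = median DMSO wells and -100% = median GW8510 positive control wells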
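Test system: GST-tagged human GSK3beta kinase, cell-free; evaluation: activity score scaled between in-plate DMSO and GW8510 controls; measured by: ADP-Glo luminescence; incubation: 60 min reaction, RT; benchmarks: DMSO and 20 µM GW8510; reagent: peptide substrate plus 25 µM ATP (final); medium: Tris/MgCl2 kinase buffer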
* = called active by the depositor.

Screening CCCCn1nc(C(=O)NCC(=O)Nc2c(C)cccc2C)c2ccccc2c1=O returned TAG inh -4, LANA-H2A inh active, GSK3A inh -2 and STK33 inh 1.
For O=C(CSc1nnnn1-c1ccccc1)Nc1ncc(Cc2cccc(Cl)c2Cl)s1 the results were Lipid droplet -7, LANA-H2A inh -1, GSK3A inh 5, STK33 inh 1 and GSK3B inh -1.
COc1ccc(C(=O)CN2CCN(CCN3C(=O)c4cccc5cccc(c45)C3=O)CC2)cc1 was read as TAG inh 0, LANA-H2A inh 5, GSK3A inh -1, STK33 inh -1 and GSK3B inh 0.
Screening O=C(Cc1ccc(-n2cccc2)cc1)NC1CCCCC1 returned TAG inh -4, LANA-H2A inh -6, GSK3A inh -1, STK33 inh 0 and GSK3B inh 1.
CCOc1ccc(CCNC(=O)c2cc3sccc3n2C)cc1OCC was read as Lipid droplet 101*, LANA-H2A inh -2, GSK3A inh -2, STK33 inh 0 and GSK3B inh 3.
For O=C(CC1C[C@H](C(=O)N2CCCCC2)[C@@]2(CCc3ccccc3)c3[nH]c4ccccc4c3CCN2C1=O)NCc1ccco1 (some centres undefined) the results were TAG inh 5, LANA-H2A inh -1, GSK3A inh -3 and STK33 inh 1.
Screening O=C(NC1CCC(O)CC1)c1ccc(NS(=O)(=O)c2cccc([N+](=O)[O-])c2)cc1 (centres undefined) returned TAG inh 2, LANA-H2A inh 24*, GSK3A inh -1 and STK33 inh 0.
Screening O=S(=O)(c1ccccc1)c1ccc(NCc2ccco2)cc1 returned LANA-H2A inh -2, GSK3A inh -2, STK33 inh -1 and GSK3B inh -3.
For O=C(Nc1ccccc1)OCc1cc(-c2ccccc2Cl)on1 the results were LANA-H2A inh 31*, GSK3A inh -2, STK33 inh 0 and GSK3B inh 4.
`CC(=O)Cn1ncc(Br)c(Br)c1=O` gave TAG inh 61*, Lipid droplet -17 and GSK3B inh 0.
For CC(=O)Nc1ccc(C(=O)Nc2nc(-c3ccccn3)cs2)cc1 the results were TAG inh 5, Lipid droplet -6, LANA-H2A inh -2, GSK3A inh 2, STK33 inh 0 and GSK3B inh 1.
COc1ccc(Nc2nc(C(=O)N3CCc4ccccc4C3)cs2)cc1 was read as TAG inh -15, Lipid droplet 4, LANA-H2A inh 19*, GSK3A inh 2, STK33 inh 0 and GSK3B inh -1.
`C[C@H](CO)N1C[C@H](C)[C@@H](CN(C)C(=O)Nc2ccccc2)Oc2ccc(NC(=O)Nc3ccc4c(c3)OCO4)cc2C1=O` gave TAG inh -3, LANA-H2A inh -3, GSK3A inh -5 and STK33 inh -1.
C/C(=N\NC(=O)Cc1c(C)[nH][nH]c1=O)c1ccc2ccccc2c1 was read as Lipid droplet -23, LANA-H2A inh -4, GSK3A inh -3, STK33 inh -2 and GSK3B inh 5.
`Cc1ccc(C2(c3ccccc3)NC(=O)N(CC(=O)N(C)C3CCS(=O)(=O)C3)C2=O)cc1C` (centres undefined) gave TAG inh -14, LANA-H2A inh 16*, GSK3A inh 1 and STK33 inh 0.
Screening COc1ccc(CSc2nnc(C)s2)cc1F returned TAG inh 0, Lipid droplet 6, LANA-H2A inh active, GSK3A inh 0, STK33 inh -1 and GSK3B inh 1.
Screening Cc1ccccc1-c1nc(Cc2ccc(Cl)cc2)no1 returned TAG inh -33, Lipid droplet 16, LANA-H2A inh 2, GSK3A inh -3, STK33 inh -1 and GSK3B inh -1.
For Oc1cccc(/C=N/NC(=S)Nc2cccnc2)c1O the results were Lipid droplet 12, LANA-H2A inh 197*, GSK3A inh 2, STK33 inh 3 and GSK3B inh -2.
For COC(=O)Cc1cc(=O)oc2cc(OC)ccc12 the results were Lipid droplet 15, LANA-H2A inh 67*, GSK3A inh -2, STK33 inh 0 and GSK3B inh 0.
Screening Cn1c(CO)cnc1-c1ccccc1 returned Lipid droplet 8, LANA-H2A inh -2, GSK3A inh -2, STK33 inh -1 and GSK3B inh 2.
`CC1Cc2ccccc2N1C(=O)CSc1ncccn1` (centres undefined) gave TAG inh -13, LANA-H2A inh 30*, GSK3A inh -2, STK33 inh -1 and GSK3B inh 1.
For O=C(Nc1ccccc1Cc1ccccc1)c1oc2ccccc2c1COc1ccccc1 the results were Lipid droplet 6, LANA-H2A inh 3, GSK3A inh -1, STK33 inh -1 and GSK3B inh 0.
CN(C)N1C(N)=C(C#N)C(c2cccs2)C2=C1CC(C)(C)CC2=O (centres undefined) was read as Lipid droplet 1, LANA-H2A inh -2, GSK3A inh 5, STK33 inh -1 and GSK3B inh 0.
`CCn1c(CSc2nnc3ccccn23)nc2cc(C(=O)O)ccc21` gave TAG inh -11, LANA-H2A inh -1, GSK3A inh 2, STK33 inh 0 and GSK3B inh 1.
Screening O=C(NCc1ccc(F)cc1)c1cccnc1 returned Lipid droplet 9, LANA-H2A inh -2, GSK3A inh 1, STK33 inh 1 and GSK3B inh 2.
`Cc1ccsc1C(=O)N1CCN(S(=O)(=O)c2cccs2)CC1` gave TAG inh 0, Lipid droplet -26, LANA-H2A inh 149*, GSK3A inh -2, STK33 inh 0 and GSK3B inh -4.
COc1ccc(C(=O)NNC(=O)c2ccccn2)cc1 was read as TAG inh 23, Lipid droplet -3, LANA-H2A inh -2, GSK3A inh 45, STK33 inh 41* and GSK3B inh -33.
O=c1c(/C=C(\O)c2ccc(F)cc2)nc2ccccc2n1-c1ccccc1 was read as TAG inh 8, Lipid droplet 12, LANA-H2A inh -3.4*, GSK3A inh -2, STK33 inh 2 and GSK3B inh -1.
For CC(/C=N/NC(=O)c1nnn(-c2nonc2N)c1CN(C)C)=C\c1ccco1 the results were TAG inh -8, Lipid droplet 6, LANA-H2A inh 0, GSK3A inh 50*, STK33 inh 0 and GSK3B inh -5.

Bioassay records (PubChem BioAssay)
